Source: PubChem BioAssay
The source made the active and inactive calls.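 Rule for the calls, unless noted: active = a full or partial loss of lipid-probe fluorescence in the fish gall bladder, intestine or both, judged by eye; inactive = no fluorescence loss, or compound toxic to the fish.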

Legend:
[1] = inhibitors of TNFa-induced NFkB p65 translocation, primary screen, imaging, HUVEC, MLSMR starter and 10KST1 sets (AID 438;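 active = inhibition above 20% together with a positive visual image hit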;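 note: compound added about 3h40 before a 20 min TNFalpha stimulation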;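 for inhibition: signal is the nuclear over cytoplasmic p65 intensity ratio per well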); settings: HUVEC TNFa-induced p65 nuclear translocation; cell count: measured here: nuclei count (cytotoxicity indicator), at 2.08 µM; inhibition: at 2 µM, stronger effect = higher value, 0% TNFa-plus-vehicle, 100% no-TNFa wells
[2] = inhibitors of E-selectin induction by TNFa, primary screen, imaging, HUVEC, immunofluorescence, MLSMR starter and 10KST1 sets (AID 487;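 active = visually confirmed hit in the image check and inhibition above 20%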;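 for inhibition: signal is fraction of cell area covered by stained E-selectin grains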;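 for nuclei count: 100% = median nuclei count of all wells on the same plate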); settings: HUVEC TNFalpha-induced E-selectin immunofluorescence imaging, at 2 µM; inhibition: stronger effect = higher value; nuclei count: measured here: cell number, toxicity
[3] = DUSP6 inhibitors restoring Erk phosphorylation by chemical complementation, primary imaging in DUSP6-transfected HeLa (AID 609;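 active = compounds giving at least 50% inhibition in the cell-based MKP-3 phosphatase rescue imaging test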;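 for inhibition: phospho-Erk level distribution per well compared with pooled transfected vehicle control wells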); settings: HeLa MKP-3 transfected, phospho-Erk imaging KS statistic, at 10 µM, cells stimulated with TPA for 15 min
[4] = biological target: Dual specificity protein phosphatase 6 (Homo sapiens) (UniProt Q16828); experiment: as above; settings: HeLa MKP-3 transfected, phospho-Erk imaging KS statistic; at 10 µM; stronger effect = higher value; cells stimulated with TPA for 15 min
[5] = biological target: Voltage-gated potassium channel subunit beta-2 (Rattus norvegicus) (UniProt P62483); experiment: KvBeta enzyme negative modulators, primary screen, biochemical, NADPH fluorescence (AID 622;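 active = fluorescence slope higher than the sample average by over 3 SD, cut at about -0.22 in these data, passing the limit was not always enough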;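 note: slope of raw intensity against log time taken from 70 to 1610 s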); settings: recombinant KvBeta, 4-cyanobenzaldehyde reduction, at 10 µM, stronger effect = higher value
[6] = biological target: Voltage-gated potassium channel subunit beta-2 (Rattus norvegicus) (UniProt P62483); experiment: KvBeta positive modulators, primary screen, biochemical, NADPH fluorescence (AID 623;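 active = NADPH fluorescence slope more negative than the mean of all samples by about 3 SD, 99.7% confidence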;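 note: fluorescence intensity change per second fitted from 20 to 320 s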); settings: Recombinant KvBeta, NADPH fluorescence decrease slope, 10 min; at 10 µM; stronger effect = lower value
[7] = biological target: Muscarinic acetylcholine receptor M4 (Homo sapiens) (UniProt P08173); experiment: compounds altering M4/GIRK thallium flux, either direction, primary screen, M4 allosteric agonist project, cell-based, HEK293 M4/GIRK, BTC-AM (AID 625;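 active = fluorescence slope after compound addition differing from the mean of all tested samples at 99.7% confidence, mostly higher but some lower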;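 note: thallium influx through GIRK channels coupled to M4 in HEK293 cells with BTC-AM dye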); settings: at 10 µM, actives lie on both sides
Outline: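 Material: M4/GIRK1/GIRK2 stable HEK293 cell line. Medium: pH 7.3 thallium assay buffer. Dosing: single compound concentration, 10 µM final. Schedule: 1 h dye loading, 2 min kinetic read. Measured by: kinetic fluorescence with BTC-AM dye. Read-out: post-addition slope, 15–24 s, of baseline-normalized fluorescence. Benchmarks: carbachol and DMSO controls.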

[8] = inhibitors of larval lipid processing in zebrafish, primary screen, whole organism, PED6 fluorescence, gall bladder and intestine (AID 686); settings: Zebrafish larvae PED6 lipid processing, fluorescence scoring; screened at 20 µM (by protocol);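 note: larvae 5 to 7 days old with five fish per well; signal comes from phospholipase A2 cleavage of quenched PED6 carried via bile; overnight exposure to compound and PED6 before scoring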
Outline: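 System: live zebrafish larvae aged 5-7 days, whole organism; measure: graded gall bladder and intestinal fluorescence inhibition per well; incubation: overnight exposure; reagent: ingested quenched lipid PED6 at 100 nM; signal: By-eye fluorescence microscopy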

[9] = inhibitors of Chlamydomonas gravitaxis, primary screen, whole organism, Chlamydomonas reinhardtii, WT vs cilia-less mutant, absorbance, 96-well (AID 463189;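 active = inhibition at or above 50% relative to wild type and mutant plate controls; inactive = inhibition below 50%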;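 note: 0% = wild type cc124 cells in DMSO and 100% = ciliumless bld1 mutant cells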); settings: OD600 absorbance, 2 days, at 10 µM, stronger effect = higher value
[10] = measured here: cell density z-score
[11] = measured here: nuclear c-Myc green intensity z-score
[12] = measured here: nuclear pErk red intensity z-score, stronger effect = higher value

Sequence of Voltage-gated potassium channel subunit beta-2 (Rattus norvegicus) (P62483 whole entry, looked up): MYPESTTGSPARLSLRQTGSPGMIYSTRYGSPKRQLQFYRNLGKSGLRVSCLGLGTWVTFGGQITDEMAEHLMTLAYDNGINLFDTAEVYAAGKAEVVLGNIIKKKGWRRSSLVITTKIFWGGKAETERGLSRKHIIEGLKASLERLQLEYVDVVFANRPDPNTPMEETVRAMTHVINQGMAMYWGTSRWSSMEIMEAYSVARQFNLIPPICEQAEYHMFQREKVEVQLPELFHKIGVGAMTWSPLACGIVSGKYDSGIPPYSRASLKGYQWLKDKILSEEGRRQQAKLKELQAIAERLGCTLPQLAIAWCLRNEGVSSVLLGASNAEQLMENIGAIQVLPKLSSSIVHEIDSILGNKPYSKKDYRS
Sequence of Dual specificity protein phosphatase 6 (Homo sapiens) (Q16828 whole entry, looked up): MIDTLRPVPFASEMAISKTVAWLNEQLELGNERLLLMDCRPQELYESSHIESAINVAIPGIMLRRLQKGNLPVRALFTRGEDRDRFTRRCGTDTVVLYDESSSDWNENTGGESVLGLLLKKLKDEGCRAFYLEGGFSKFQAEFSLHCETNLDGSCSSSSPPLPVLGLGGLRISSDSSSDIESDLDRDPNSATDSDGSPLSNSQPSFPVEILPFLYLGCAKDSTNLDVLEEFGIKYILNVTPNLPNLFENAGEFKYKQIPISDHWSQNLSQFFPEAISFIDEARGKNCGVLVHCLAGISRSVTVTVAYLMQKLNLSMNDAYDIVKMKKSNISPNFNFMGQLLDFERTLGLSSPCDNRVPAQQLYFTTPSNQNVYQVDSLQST
Sequence of Muscarinic acetylcholine receptor M4 (Homo sapiens) (P08173 whole entry, looked up): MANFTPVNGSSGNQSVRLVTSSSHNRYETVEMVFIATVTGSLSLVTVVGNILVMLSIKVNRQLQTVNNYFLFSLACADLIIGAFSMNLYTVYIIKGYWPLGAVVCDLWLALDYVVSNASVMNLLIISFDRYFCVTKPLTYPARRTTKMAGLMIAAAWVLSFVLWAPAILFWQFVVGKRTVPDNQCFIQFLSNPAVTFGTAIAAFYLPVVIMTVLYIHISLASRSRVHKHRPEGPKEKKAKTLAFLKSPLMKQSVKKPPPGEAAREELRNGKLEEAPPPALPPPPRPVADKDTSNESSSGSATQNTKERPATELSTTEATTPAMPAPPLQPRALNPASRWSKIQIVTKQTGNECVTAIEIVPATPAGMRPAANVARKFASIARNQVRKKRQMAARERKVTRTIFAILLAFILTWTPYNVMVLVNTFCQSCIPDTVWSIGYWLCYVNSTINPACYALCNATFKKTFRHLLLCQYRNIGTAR

Row | SMILES | cell count [1] | inhibition [1] | inhibition [2] | nuclei count [2] [%] | z-score [3, 10] | z-score [3, 11] | z-score [3, 12] | inhibition [4] | fluorescence slope [5] | NADPH fluorescence slope [6] | fluorescence slope [7] | outcome [8] | inhibition [9]
1 | Cn1c(Cn2cnc(Cl)c2Cl)nc2ccccc21 | 583 | 0.2% (inactive) | -75.8% (inactive) | 138 | 0.873 | 1.34 | 0.561 | 12.8% (inactive) | -0.454 (inactive) | -8.5e-05 (inactive) | 0.00447 (inactive) | inactive | 21.9% (inactive)
2 | Clc1ccc(-n2ncc3c(NCc4cccs4)ncnc32)cc1 | 615 | -9.4% (inactive) | -52.5% (inactive) | 125 | 0.539 | 0.108 | 0.0803 | 11.4% (inactive) | -0.385 (inactive) | -2.1e-05 (inactive) | 0.00704 (inactive) | inactive | 42.7% (inactive)
3 | N#Cc1c(N)n(CCOC(=O)c2ccc(Cl)cc2)c2nc3ccccc3nc12 | 617 | 22.7% (active) | -33.2% (inactive) | 95 | -0.315 | -0.666 | -0.586 | -2.47% (inactive) | -0.278 (inactive) | -7.1e-06 (inactive) | 0.00595 (inactive) | inactive | -2.92% (inactive)
4 | CN(C)CCNC(=O)C12CC3(C)CC(C)(CC(C)(C3)C1)C2 | 524 | -4.4% (inactive) | -34.6% (inactive) | 118 | -1.47 | 1.88 | -1.54 | -6.59% (inactive) | -0.465 (inactive) | -0.000122 (inactive) | 0.00507 (inactive) | inactive | -10.5% (inactive)
5 | COCCOC(=O)c1c(C)oc2ccc(OC(=O)COc3c(F)c(F)c(F)c(F)c3F)cc12 | 524 | -3.3% (inactive) | -26.1% (inactive) | 98.8 | -0.212 | -0.943 | 0.127 | -2.09% (inactive) | -0.461 (inactive) | -2.6e-05 (inactive) | 0.0112 (inactive) | inactive | -9.48% (inactive)
6 | Cc1cc(C(=O)O)c(CSc2ncn[nH]2)o1 | 652 | -7.4% (inactive) | -48.6% (inactive) | 174 | -1.18 | 1.91 | 1.7 | -5.81% (inactive) | -0.455 (inactive) | -0.000158 (inactive) | 0.0045 (inactive) | inactive | -11% (inactive)
7 | c1ccc(-n2c(Cc3cccnc3)nc3cnccc32)cc1 | 581 | -2.4% (inactive) | 48.6% (inactive) | 107 | -0.422 | -1.1 | -1.28 | -6.48% (inactive) | -0.468 (inactive) | -5.8e-05 (inactive) | 0.00562 (inactive) | inactive | 1.93% (inactive)
8 | COc1ccc(/C(O)=C2/C(=O)C(=O)N(c3nc(C)c(C)s3)C2c2ccco2)cc1 (stereo unspecified) | 611 | -12.5% (inactive) | -52.8% (inactive) | 196 | 1.1 | -0.551 | 1.3 | 12.7% (inactive) | -0.446 (inactive) | -5.8e-05 (inactive) | 0.00557 (inactive) | inactive | 0.492% (inactive)
9 | O=C(Nc1ccccc1)c1cc(N2CCOCC2)nc2ccccc12 | 667 | -1.5% (inactive) | -114% (inactive) | 149 | 1.08 | 1.33 | -0.63 | 6.51% (inactive) | -0.419 (inactive) | -6.8e-05 (inactive) | 0.00579 (inactive) | inactive | -0.488% (inactive)
10 | CCCc1cc(=O)oc2c(CN3CCCC3)c(O)ccc12 | 571 | -10.8% (inactive) | -11.6% (inactive) | 118 | 0.0938 | -0.952 | -1.55 | 0.671% (inactive) | -0.0292 (inactive) | 1.1e-05 (inactive) | 0.0058 (inactive) | inactive | -1.86% (inactive)
11 | CC12CN3CC(C)(CN(C1)C3c1ccc(Br)cc1O)C2 (stereo unspecified) | 576 | -3% (inactive) | -162% (inactive) | 138 | 0.885 | -1.75 | -1.65 | 5.42% (inactive) | -0.472 (inactive) | -8.8e-05 (inactive) | 0.00399 (inactive) | inactive | 4.37% (inactive)
12 | Cc1nn(CCO)c2c1C(=O)CCC2 | 514 | -5.8% (inactive) | -16.6% (inactive) | 166 | 1.33 | -0.18 | -0.238 | 5.95% (inactive) | -0.382 (inactive) | -2.1e-05 (inactive) | 0.00488 (inactive) | inactive | -6.32% (inactive)
13 | FC(F)(F)c1cccc(N2CCc3cn[nH]c32)c1 | 690 | 2.2% (inactive) | -30.9% (inactive) | 178 | 0.755 | 0.954 | 0.248 | 15.9% (inactive) | -0.48 (inactive) | -6.5e-05 (inactive) | 0.00449 (inactive) | inactive | -4.32% (inactive)
14 | O=C(c1coc(=O)c(Br)c1)N1CCOCC1 | 718 | 2.4% (inactive) | -137% (inactive) | 181 | -0.0624 | 0.26 | 0.186 | -4.7% (inactive) | -0.429 (inactive) | 3.1e-07 (inactive) | 0.00447 (inactive) | inactive | 14.2% (inactive)
15 | CC(C)=CCC(C)(C)CNC(=O)NC1CCCCC1 | 577 | -4.2% (inactive) | -143% (inactive) | 147 | -0.346 | -0.203 | -0.256 | -0.584% (inactive) | -0.459 (inactive) | -0.000111 (inactive) | 0.00622 (inactive) | inactive | 19.5% (inactive)
16 | CC1(C)Cc2[nH]c(=S)c(C#N)cc2CO1 | 531 | -11.7% (inactive) | -90.9% (inactive) | 118 | 0.165 | 0.751 | -0.483 | -5.81% (inactive) | -0.459 (inactive) | -0.000113 (inactive) | 0.0062 (inactive) | inactive | -14% (inactive)
17 | COc1ccc(NC(=O)c2c(C)cc(=O)oc2C)c(OC)c1 | 631 | 3.2% (inactive) | 11.9% (inactive) | 111 | 0.599 | -0.258 | 0.577 | -7.67% (inactive) | -0.454 (inactive) | -3.9e-05 (inactive) | 0.00518 (inactive) | inactive | -7.06% (inactive)
18 | Cc1nnc2n(C3CCCCC3)c(=O)c3c4c(sc3n12)COC(C)(C)C4 | 471 | -0.7% (inactive) | -19% (inactive) | 96.4 | -2.3 | 1.13 | -0.467 | -3.97% (inactive) | -0.389 (inactive) | 7.7e-06 (inactive) | 0.00567 (inactive) | inactive | 11.1% (inactive)
19 | Cc1cc(=O)oc(C)c1C(=O)NCCc1ccccc1 | 661 | 9.3% (inactive) | -1% (inactive) | 109 | -0.903 | 1.05 | 0.63 | 5.35% (inactive) | -0.433 (inactive) | -4.2e-05 (inactive) | 0.00484 (inactive) | inactive | -7.3% (inactive)
20 | COC(=O)CSc1nnc(C)c(=O)[nH]1 | 609 | -15.3% (inactive) | -317% (inactive) | 138 | 0.155 | 1.52 | -3.1 | -7.86% (inactive) | -0.484 (inactive) | -7.4e-05 (inactive) | 0.00545 (inactive) | inactive | -3.96% (inactive)
21 | CCOc1cccc(NC(=O)C2CC(=O)NC(=Nc3ccccc3)S2)c1 (stereo unspecified) | 590 | -4.7% (inactive) | -27.3% (inactive) | 117 | -0.0327 | -1.3 | -0.145 | -11.4% (inactive) | -0.456 (inactive) | -1.8e-05 (inactive) | 0.00448 (inactive) | inactive | 8.03% (inactive)
22 | Nc1nnnn1/N=C/c1cccc(Oc2ccccc2)c1 | 539 | -12.1% (inactive) | 65.8% (inactive) | 88.7 | 1.62 | -1.31 | -1.66 | 21% (inactive) | -0.523 (inactive) | -1.8e-05 (inactive) | 0.00678 (inactive) | inactive | 13.4% (inactive)
23 | Nc1ccc2oc(-c3ccccc3Cl)nc2c1 | 644 | -0.2% (inactive) | 7.8% (inactive) | 145 | 0.0664 | -0.553 | -0.135 | -7.67% (inactive) | -0.136 (inactive) | -5.7e-05 (inactive) | 0.00466 (inactive) | inactive | 26.6% (inactive)
24 | CC1(C)Cc2c(C#N)c(SCC(=O)c3ccccc3)nc(N3CCOCC3)c2CS1 | 567 | -9.1% (inactive) | -119% (inactive) | 93.2 | 0.0433 | -1.53 | 0.585 | 5.42% (inactive) | -0.491 (inactive) | 1.6e-05 (inactive) | 0.00928 (inactive) | inactive | 34.2% (inactive)
25 | CC(=O)c1ccc(C#CC(C)(C)O)s1 | 496 | -2.5% (inactive) | -51.1% (inactive) | 126 | -0.749 | 0.398 | 0.00406 | -3.97% (inactive) | -0.386 (inactive) | -7.4e-05 (inactive) | 0.00521 (inactive) | inactive | -7.15% (inactive)
26 | CC(C)COc1ccc(C(=O)OCCN2CCOCC2)c(O)c1 | 551 | -4.8% (inactive) | 5.6% (inactive) | 138 | 0.333 | -1.8 | 0.367 | 19.8% (inactive) | -0.366 (inactive) | -3.7e-07 (inactive) | 0.00568 (inactive) | inactive | 20.9% (inactive)
27 | CCOC(=O)C1=C(C)N=C2SC(C)C(=O)N2C1c1ccc(C(=O)OC)cc1 (stereo unspecified) | 701 | 2.4% (inactive) | -69.3% (inactive) | 146 | -0.735 | 0.0686 | 1.13 | 15% (inactive) | -0.428 (inactive) | -2.7e-05 (inactive) | 0.00536 (inactive) | inactive | -2.25% (inactive)
